A selection: hits, their analogues and other compounds. The true share with any hit is near 3.1%.
GalR3 antag = antagonists of human GalR3. AID 651719. O60755. inhibition, % at 3 µM. 360,000 compounds, 0.44% hits. HEK293 GalR3-CNG cAMP membrane potential fluorescence; galR3 body fused to GalR1 C-terminus;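 active = inhibition above the screen-wide average plus 3 SD, cut at about 13% in these data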;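 note: forskolin and galanin both at EC90 stimulate the cells; cAMP rise reported by CNG channel membrane potential dye signal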
Target sequence (O60755 1-299 limits assumed): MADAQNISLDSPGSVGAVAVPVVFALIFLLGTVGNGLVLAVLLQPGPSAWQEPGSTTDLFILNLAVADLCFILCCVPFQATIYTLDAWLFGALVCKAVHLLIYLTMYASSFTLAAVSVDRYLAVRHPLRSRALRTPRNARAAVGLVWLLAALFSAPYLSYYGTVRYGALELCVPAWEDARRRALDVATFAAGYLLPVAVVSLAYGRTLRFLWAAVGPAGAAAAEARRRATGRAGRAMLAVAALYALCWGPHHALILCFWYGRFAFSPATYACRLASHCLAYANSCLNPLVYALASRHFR
OX1R antag-1 = human HCRTR1 antagonism; inhibition, % at 5 µM; CHO/OX1R cells, Fluo-8 calcium fluorescence, orexin A; 330,000 compounds, 0.43% hits; O43613; AID 434989;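 active = inhibition above its plate's threshold, mean inhibition of all tested compounds on the plate plus 3 SD, cut at about 37% in these data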
GPR7 antag = blocks human GPR7 receptor signaling; P48145; GPR7-expressing cells, fluorescence antagonist assay; inhibition, % at 4.4 µM; 290,000 compounds, 1.1% hits; AID 1861; in the data active = inhibition above about 16%, passing the limit was not always enough;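 note: cells stimulated with the agonist NPW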
Target sequence (P48145 whole entry, looked up): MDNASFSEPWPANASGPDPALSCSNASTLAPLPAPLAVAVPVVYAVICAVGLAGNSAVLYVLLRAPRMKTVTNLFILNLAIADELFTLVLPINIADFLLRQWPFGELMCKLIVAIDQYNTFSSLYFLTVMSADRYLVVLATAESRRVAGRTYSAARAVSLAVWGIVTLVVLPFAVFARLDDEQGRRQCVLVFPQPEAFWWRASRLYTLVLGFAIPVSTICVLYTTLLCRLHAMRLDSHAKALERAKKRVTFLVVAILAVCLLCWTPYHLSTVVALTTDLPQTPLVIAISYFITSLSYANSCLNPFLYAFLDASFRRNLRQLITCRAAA
OX1R antag-2 = OX1R (human) antagonism | O43613 | OX1R-expressing cells, FRET antagonist read-out | inhibition, % at 6.6 µM | 330,000 compounds, 1.8% hits | AID 485270; in the data active = inhibition mostly above about 38%, no sharp cut-off; inactive = mostly below about 40%
CHO parental Ca = counter-screen: ATP calcium response change in parental CHO cells; parental CHO-K1, ATP-induced calcium, Fluo-8 fluorescence; inhibition, % at 5.6 µM; 330,000 compounds, 0.63% hits; AID 463079;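 active = inhibition above that plate's mean sample inhibition plus 3 SD, cut at about 26% in these data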
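Material: Parental CHO cells | Reagent: ATP | Compound dosing: Single nominal dose of 5.6 µM per compound | Detection: Intracellular calcium via Fluo-8 no-wash fluorescent dye | Read-out: % inhibition of ATP-induced calcium mobilization | Benchmarks: Low control ATP plus DMSO, high control DMSO only | Replicates: Singlicate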
Each line names hits and unclear results; the compound was inactive in the other large screens.

O=C(C[n+]1ccc(C(=O)c2ccccc2)cc1)Nc1ccccc1OC(F)F	OX1R antag-2 46 (no result: GPR7 antag)
Cc1cc(-c2nc3ccccc3o2)c2ccccc2n1	OX1R antag-2 45
CCOC(=O)c1nc(C)n(-c2ccc([N+](=O)[O-])cc2)n1	OX1R antag-2 49
COc1ccc2[nH]cc(CCNC(=O)Cn3cc(C)c(=O)[nH]c3=O)c2c1	none (no result: OX1R antag-1, GPR7 antag, OX1R antag-2, CHO parental Ca)
Cc1ccc(NC(=S)Nc2ccc(OC(F)F)c(Cl)c2)cc1Cl	none
Cc1ccc(Cn2nnc3c(=O)n(CC(=O)OCc4ccccc4)cnc32)cc1	CHO parental Ca 30.6
COC(=O)c1cc(Cl)c(NC(=O)c2cc3ccccc3o2)cc1OC	none
O=C(CCc1ccccc1)N=C1SC2CS(=O)(=O)CC2N1Cc1ccccc1 (stereo not given)	none
COc1ccc2sc(NC(=O)NC(=O)c3c(Cl)cccc3Cl)nc2c1	GPR7 antag 20
O=C(CCCSc1nc2ccccc2[nH]1)N1CCN(c2ccc([N+](=O)[O-])cc2)CC1	OX1R antag-1 59, GPR7 antag 18, CHO parental Ca 50
COC(=O)c1ccccc1OC(=O)c1cc2ccccc2oc1=O	OX1R antag-2 31
O=C(CSc1ccccc1F)NC(=O)NC1CCCC1	none (no result: OX1R antag-1, GPR7 antag, OX1R antag-2, CHO parental Ca)
OCc1ccc2c(c1)c(-c1ccc3c(c1)OCCO3)c(-c1ccccc1)n2-c1ccccc1	none (no result: GPR7 antag)
COC(=O)CCC(=O)NC1CC(C)(C)Cc2c1cnn2-c1ccccc1 (stereo not given)	none (no result: OX1R antag-1, OX1R antag-2, CHO parental Ca)
COc1cccc(CNC(=O)COC(=O)c2nc(Cl)c(Cl)c(Cl)c2Cl)c1	none (no result: GPR7 antag)
CC(OC(=O)CCCN=C1NS(=O)(=O)c2ccccc21)C(=O)Nc1ccc(F)c(F)c1F (stereo not given)	none (no result: GPR7 antag)
CCn1cc(/C=N/N=C2\CCC3C4CCc5cc(O)ccc5C4CC[C@]23C)c(C)n1 (stereo not given in full)	CHO parental Ca 38.1
O=C(O)c1cc(-c2ccccc2Cl)n(-c2cccc(Cl)c2)n1	OX1R antag-2 37
OC[C@@H]1CN(Cc2cccnc2)C[C@H](n2cnc3c(N4CCN(c5ccccc5)CC4)ncnc32)O1	none (no result: OX1R antag-1, GPR7 antag, OX1R antag-2, CHO parental Ca)
O=S(=O)(CCSc1nc2ccccc2s1)c1nc2ccccc2s1	OX1R antag-2 53.0
CCCCNC(=O)c1sc(=S)n2c1[nH]c(=O)c1ccccc12	OX1R antag-2 52
CCN(CC)c1ccc(/C=N/NC(=O)c2cccc(S(=O)(=O)N3CCOCC3)c2)c(O)c1	OX1R antag-2 66
Cc1ccc(-n2nnc3c(=O)n(CC(=O)NCc4ccccc4)cnc32)cc1	CHO parental Ca 42.1 (no result: GalR3 antag)
CCOC(=O)c1cnc2c(-c3ccccc3)c(-c3ccccc3)nn2c1C	none
CSc1cccc(NC(=O)/C=C/c2ccc(Cl)cc2)c1	OX1R antag-2 91.5
O=C(NCCc1ccc(Cl)cc1)c1ccc2c(=O)[nH]c3c(C(=O)NCC4CCCO4)sc(=S)n3c2c1 (stereo not given)	none (no result: OX1R antag-1, GPR7 antag, OX1R antag-2, CHO parental Ca)
COC(=O)/C=C1\SC(N2CCOCC2)=C(c2ccc(OC)cc2)C1=O	OX1R antag-2 70.2
Cc1nn(-c2ccccc2)c(N2CCCC2)c1/C=C1\N=C(c2ccc(OC(C)C)cc2)OC1=O	none
CCOc1ccc2[nH]c3c(N4CCN(c5ccccn5)CC4)ncnc3c2c1	OX1R antag-2 60.8
CCOc1ccccc1C(=O)Nc1cccc2ccccc12	OX1R antag-2 52.7
Cc1cccc(/C=N/NC(=O)c2cc(C)nc3ccccc23)n1	none
O=[N+]([O-])c1ccc(/C=C/C2=NN(c3ccccc3)C(c3ccco3)C2)cc1 (stereo not given)	OX1R antag-1 80, CHO parental Ca 69
COc1ccccc1-c1c(C(F)(F)F)oc2cc(OC(=O)c3ccc([N+](=O)[O-])cc3)ccc2c1=O	OX1R antag-2 73
CCN(CC)S(=O)(=O)c1cc(NC(=O)CNc2cccc(S(=O)(=O)N3CCCC3)c2)ccc1C	CHO parental Ca 45 (no result: GalR3 antag, GPR7 antag)
Cc1ccc(NC(=O)c2cnc(N3CCN(c4ccccn4)CC3)c3ccccc23)c(Br)c1	GPR7 antag 25.6
Cc1ccc(-n2c(C)cc(C(=O)CSc3nncs3)c2C)cc1	OX1R antag-1 92.3, OX1R antag-2 56.6
O=C(Nc1ccc2c(c1)OCCO2)C(=O)c1c[nH]c2ccccc12	OX1R antag-2 49.9
COc1ccc(N2C[C@@]3(O)CC[C@@H](O)[C@@H](OC)[C@@H]3[C@@](C)(O)[C@@H]2CC=C(C)C)cc1	none (no result: OX1R antag-1, GPR7 antag, OX1R antag-2, CHO parental Ca)
Cc1cc(/C=N/n2cnnc2)c(C)n1-c1ccc(OCc2ccc(Cl)cc2Cl)cc1	OX1R antag-1 53, CHO parental Ca 45 (no result: GalR3 antag)
CCOC(=O)c1nn(-c2ccc(F)cc2)c(=O)c2c(N)scc12	none
CC(=O)c1ccc(NC(=O)CO/N=C(\C)c2cccs2)cc1	GPR7 antag 20
COc1ccc(Cl)cc1C(=O)Nc1ccccc1N1CCN(C(=O)C(C)C)CC1	GPR7 antag 19.9
CN(C)S(=O)(=O)c1cccc(COC(=O)c2ccc(Cl)cc2O)c1	CHO parental Ca 48
Nc1nc(-c2ccc([N+](=O)[O-])cc2)cc(=O)[nH]1	none (no result: OX1R antag-1, GPR7 antag, OX1R antag-2, CHO parental Ca)
Cc1cccc(C)c1NC(=O)C1(C)CN(S(C)(=O)=O)CC(=O)N1Cc1ccco1 (stereo not given)	none (no result: OX1R antag-1, GPR7 antag, OX1R antag-2, CHO parental Ca)
COC(=O)C(C)Sc1nc2c(cnn2-c2ccc(Cl)cc2)c(=O)[nH]1 (stereo not given)	none
COc1cc(NC(=O)c2ccc(C(C)(C)C)cc2)c(OC)cc1NC(=O)CN1CCCCC1	none
CC1=C(Nc2ccc(C(=O)O)cc2)C(=O)c2ccccc2C1=O	OX1R antag-2 44
Cc1cc(=O)[nH]c(SCC(=O)C23CC4CC(CC(C4)C2)C3)c1C#N	OX1R antag-2 40
COc1ccc([C@@H]2CC=C(C(=O)O)[C@H](c3cccc(Cl)c3)N2S(=O)(=O)c2ccc(Cl)cc2)cc1	OX1R antag-2 61.9 (no result: GPR7 antag)
CC(=O)NC(C)c1nc2ccccc2n1CC(=O)NC(C)CCc1ccccc1 (stereo not given)	none
COc1ccccc1N(CC(=O)NCc1ccccc1C)S(=O)(=O)c1ccc(C)cc1	none
Cc1ccc(S(=O)(=O)N2[C@@H](c3ccc(Cl)cc3)C(C(=O)O)=CC[C@H]2c2ccc3c(c2)OCO3)cc1	none (no result: GPR7 antag)
COc1ccc(NC(=O)COC(=O)Cn2cnc3ccccc32)cc1	none (no result: GPR7 antag)
COc1ccc(-c2nc3scc(-c4ccccc4)n3n2)cc1	OX1R antag-2 67
CCOC(=O)c1cc(-c2ccc(OC)cc2)nc2c1c(C)nn2CCC#N	GPR7 antag 19
COc1cccc2c1C(=O)c1ccc3ccccc3c1C2=O	none (no result: GalR3 antag)
COc1ccc(Cl)cc1NC(=O)CSc1nc2sccc2c(=O)[nH]1	OX1R antag-2 62.9
CCCOc1ccc(C(F)(F)F)cc1NS(=O)(=O)c1ccc(Cl)nc1	none (no result: OX1R antag-1, GPR7 antag, OX1R antag-2, CHO parental Ca)
COc1cc(C(=O)NCC(=O)Nc2c(C)cccc2C)ccc1OCC(=O)N1CCOCC1	none (no result: GPR7 antag)
CCOc1ccc(NS(=O)(=O)c2ccc(C(=O)N3CCCC(C)C3)cc2)cc1 (stereo not given)	OX1R antag-1 36, CHO parental Ca 52 (no result: GPR7 antag)
CCOc1ccc(N(C(=O)c2ccccc2Cl)C2=NC(C)(C)CS2)cc1	none
CCS(=O)(=O)CCSc1nc2ccccc2s1	none
COc1ccc(NC(=S)N2CCN(S(=O)(=O)c3ccccc3)CC2)cc1	none (no result: OX1R antag-1, OX1R antag-2, CHO parental Ca)

Screening results: PubChem BioAssay, The Scripps Research Institute Molecular Screening Center
